From ChEMBL document CHEMBL1131079, “Synthesis and evaluation of 2-amino-9-(3-hydroxymethyl-4-alkoxycarbonyloxybut-1-yl)purines as potential prodrugs of penciclovir” (J Med Chem, 1998)
≈ marks a conversion by molar mass, not a printed value.

What was measured:
[1] = Half-life by the HPLC using a C18 reversed-phase column at pH 6.0 (sodium phosphate buffer) and 37 degree C.; type: ADME
How it was run: (§1)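 Compound at 125 μM final (from 2.5 mM stock) incubated at 37 °C in HCl/NaCl buffer pH 1.2 or sodium phosphate buffer pH 6.0, 7.4 or 8.0. Aliquots taken at intervals were diluted into 0.1 M phosphate pH 7.0 and run isocratically on a C18 column with 0.1% phosphoric acid/MeCN eluents. Half-life calculated from remaining parent concentration.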

[2] = species: Rattus norvegicus; assay: The total amount of penciclovir recovered in the urine over a 48-h period was determined by HPLC using a C18 reversed-phase column in rat.; type: ADME, organism-based; conditions: in vivo
How it was run: (§2)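 Urine collected 48 h in metabolic cages over sodium azide, then filtered. Penciclovir quantified by C18 HPLC with a three-step phosphoric acid/MeCN gradient, UV 248 nm. Result expressed as total urinary penciclovir, % of dose.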

[3] = Half-life by the HPLC using a C18 reversed-phase column at pH 7.4(sodium phosphate buffer) and 37 degree C.; type: ADME; how it was run: as §1
[4] = Solubility at 20 degree C was determined by the comparison of th UV absorbance of the saturated solution of each compound at 290 nm with that of the standard curve.
[5] = Half-life by the HPLC using a C18 reversed-phase column at pH 1.2 (HC/NaCl buffer) and 37 degree C.; type: ADME; conditions: HCl/NaCl buffer; how it was run: as §1
[6] = Half-life by the HPLC using a C18 reversed-phase column at pH 8..0(sodium phosphate buffer) and 37 degree C.; type: ADME; how it was run: as §1
[7] = tested on: Human alphaherpesvirus 1; assay: Compound was tested for in vitro antiviral activity against herpes viruses of type 1 (HSV-1,KOS strain) (concentration required to reduce the OD value by 50% of the virus infected control); type: functional, organism-based
How it was run: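 Dye-uptake assay. Vero cells (10⁵ cells/mL) in EMEM with 5% FBS were infected with HSV-1 KOS at 100 PFU/well. After 1 h adsorption, serial 3-fold compound dilutions from 125 μM were added in quadruplicate. After 48 h at 37 °C, neutral red uptake was eluted and read at 550 nm. EC50 derived by quantal probit analysis against virus and cell controls.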

[8] = species: Mus musculus; assay: The total amount of penciclovir recovered in the urine over a 48-h period was determined by HPLC using a C18 reversed-phase column in mouse.; type: ADME, organism-based; conditions: in vivo; how it was run: as §2
[9] = tested on: Vero; assay: Compound was tested for cytotoxicity in Vero cells (concentration required to reduce the OD value by 50% of the control); type: functional; conditions: Chlorocebus sabaeus
How it was run: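 Vero cells (ATCC) seeded at 5 × 10³ cells/well and grown 24 h in EMEM, then exposed to a range of compound concentrations for 3 days at 37 °C, 5% CO₂. MTT added for a further 4 h, formazan dissolved in DMSO, OD read at 540 nm. CC50 is the concentration giving 50% OD reduction versus control. Quadruplicate wells, experiment repeated twice.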

SMILES | half-life [1] | urinary penciclovir recovery, % of dose [2] | half-life [3] | solubility at 0.29 µM [4] | half-life [5] | half-life [6] | EC50 [7] | Urinary penciclovir recovery over 48 h (% of dose) [8] | CC50 [9]
CC(C)CCOC(=O)OCC(CO)CCn1cnc2cnc(N)nc21 (configuration not stated) | 65 days | 40% | 11 days | 5.6 mg/mL (≈ 15.9 mM) | 24 days | 6 days | > 125 µM | 51% | 357 µM
CCCOC(=O)OCC(CO)CCn1cnc2cnc(N)nc21 (configuration not stated) | 89 days | 34% | 10 days | 68 mg/mL (≈ 210 mM) | 29 days | 4 days | > 125 µM | 51% | > 500 µM
CC(C)OC(=O)OCC(CO)CCn1cnc2cnc(N)nc21 (configuration not stated) | > 200 days | 40% | 61 days | 139 mg/mL (≈ 429 mM) | 88 days | 26 days | > 125 µM | 53% | > 500 µM
CCCCCOC(=O)OCC(CO)CCn1cnc2cnc(N)nc21 (configuration not stated) | 17 days | 38% | 7 days | 4.2 mg/mL (≈ 12 mM) | 25 days | 5 days | > 125 µM | 47% | > 500 µM
Nc1ncc2ncn(CCC3COC(=O)OC3)c2n1 | 2.6 days | 15% | 0.12 days | – | – | 0.07 days | > 125 µM | 27% | > 500 µM
CCCCOC(=O)OCC(CO)CCn1cnc2cnc(N)nc21 (configuration not stated) | 74 days | 41% | 11 days | 15 mg/mL (≈ 44.5 mM) | 29 days | 5 days | > 125 µM | 38% | > 500 µM
CCOC(=O)OCC(CO)CCn1cnc2cnc(N)nc21 (configuration not stated) | 112 days | 40% | 7 days | 20 mg/mL (≈ 64.7 mM) | 35 days | 3 days | > 125 µM | 50% | > 500 µM
CC(C)COC(=O)OCC(CO)CCn1cnc2cnc(N)nc21 (configuration not stated) | 87 days | 37% | 17 days | 1.5 mg/mL (≈ 4.45 mM) | 28 days | 8 days | > 125 µM | 38% | > 500 µM
COC(=O)OCC(CO)CCn1cnc2cnc(N)nc21 (configuration not stated) | 18 days | 39% | 1 days | 14.1 mg/mL (≈ 47.7 mM) | 23 days | 0.5 days | > 125 µM | 45% | > 500 µM
CC(=O)OCC(CCn1cnc2cnc(N)nc21)COC(C)=O [FAMCICLOVIR] | – | 40% | – | – | – | – | > 125 µM | 48% | > 500 µM
Nc1nc2c(ncn2CCC(CO)CO)c(=O)[nH]1 [PENCICLOVIR] | – | 9% | – | – | – | – | 8.65 µM | 3% | > 500 µM
